Test [1] has as its system GSK3β. The test is described as follows: In vitro GSK3β kinase assay. It counts as biochemical. The note with it: 2 µM protein.
Test [2] concerns AHPs. In words: AHP cell proliferation assay. The conditions noted are these: 200 ng/ml in culture medium; cell numbers counted for 2 days; n=3. In kind it is cell-based. Put shortly:
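Adult hippocampal progenitors transduced 2 days with GFP-expressing lentivirus (control, DISC1 shRNA or WT-hDISC1), then FACS-sorted on GFP. 2×10^4 cells seeded per well in medium with recombinant Wnt3a (200 ng/ml) or vehicle. Cells counted each day for 2 days; n=3.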

The test system of test [3] is GSK3β. In kind it is binding. The note with it: GST-tagged DISC1 fragments, purified His-tagged GSK3β, in vitro.

B1: DISC1 221–355: GST-tagged DISC1 protein fragment spanning 221–355 (protein, UniProt Q9NRI5 221-355, looked up, fragment)
chain: GERGEAEGCPPSREAESHCQSPQEMGAKAASLDGPHEDPRCLSRPFSLLATRVSADLAQAARNSSRPERDMHSLPDMDPGSSSSLDPSLAGCGGDGSSGSGDAHSWDTLLRKWEPVLRDCLLRNRRQMEVISLRL
modifications: GST tag
Turning to B1, the “Inhibition of GSK3β autophosphorylation” value in test [1] is “started to inhibit”.

B2: Wnt3a: recombinant Wnt3a protein (protein, UniProt P56704 19-352, looked up)
Protein Wnt-3a: SYPIWWSLAVGPQYSSLGSQPILCASIPGLVPKQLRFCRNYVEIMPSVAEGIKIGIQECQHQFRGRRWNCTTVHDSLAIFGPVLDKATRESAFVHAIASAGVAFAVTRSCAEGTAAICGCSSRHQGSPGKGWKWGGCSEDIEFGGMVSREFADARENRPDARSAMNRHNNEAGRQAIASHMHLKCKCHGLSGSCEVKTCWWSQPDFRAIGDFLKDKYDSASEMVVEKHRESRGWVETLRPRYTYFKVPTERDLVYYEASPNFCEPNPETGSFGTRDRTCNVSSHGIDGCDLLCCGRGHNARAERRREKCRCVFHWCCYVSCQECTRVYDVHTCK
Take B2: in test [2], the “Proliferation of AHPs” value is “significantly stimulated”.

B3: DISC1 356–595: GST-tagged DISC1 protein fragment spanning residues 356–595 (protein)
chain: LKLQKCQEKVVEDGDYDTAETLRQRLEELEQEKGRLSWALPSQQPALRSFLGYLAAQIQVALHGATQRAGSDDPEAPLEGQLRTTAQDSLPASITRRDWLIREKQRLQKEIEALQARMSALEAKEKRLSQELEEQEVLLRWPGCDLMALVAQMSPGQLQEVSKALGETLTSANQAPFQVEPPETLRSLRERTKSLNLAVRELTAQVCSGEKLCSSLRRRLSDLDTRLPALLEAKMLALSG
modifications: left off: GST, end not stated, kept
Turning to B3, the “Interaction with GSK3β” value in test [3] is “strong interactions”. In test [1], the “Inhibition of GSK3β autophosphorylation” value was “started to inhibit”.

(Values after paper PMC2704382 (Cell, 2009).)
